Experimental data collected from several papers.
Effect on: metabolic stability

CCOC(=O)C1=C(C)N/C(=C/c2cc(C)n(-c3cccc(OC)c3)c2C)C1=O — half-life (mouse; liver microsomes; 1 µM): 12 min
CC[C@@H]1C=CC(=O)O[C@@H]1C[C@@H](O)[C@H](C)[C@H](OC)[C@@H](C)Cc1ccccc1 — half-life (mouse; liver microsomes): 4.4 min
CCN(CC)CCNC(=O)c1c(C)[nH]c(/C=C2\C(=O)Nc3ccc(F)cc32)c1C — half-life (mouse; liver microsomes; 1 µM; pH 7.4): 12.8 min
O=S(=O)(Nc1cccc(-c2nnn[nH]2)c1)c1cc(Cl)c(Cl)cc1Cl — half-life (mouse; liver microsomes): 48 min
O=C(OC(C(F)(F)F)C(F)(F)F)N1CCc2ccccc2C1 — half-life (mouse; liver microsomes): 4 min
N=c1c2c(-c3ccccc3)c(-c3ccccc3)n(Cc3ccccc3)c2ncn1C1CCOCC1 — half-life (male CD-1 mouse; liver microsomes; 1 µM; pH 7.4): 30 min
O=C(CC1Cc2ccccc2C1)N[C@H](CN1CCCC1)[C@H](O)c1ccc2c(c1)OCCO2 — half-life (mouse; liver microsomes): 2.5 min
N=C(N)N1CC=C(c2coc(C(=O)Nc3ccc(C4=CCN(C(=N)N)CC4)c(F)c3)c2)CC1 — half-life (CD-1 mouse; liver microsomes; 1 µM): > 60 min
CCOC(=O)C1=C(C)N/C(=C/c2cc(C)n(-c3ccc(SC(F)(F)F)cc3)c2C)C1=O — half-life (mouse; liver microsomes; 1 µM): 23 min
C/C(=N\OCCN)c1cccc(C(C)(C)NC(=O)Nc2ccc(Cl)c([N+](=O)[O-])c2)c1 — half-life (mouse; liver microsomes): > 120 min
CNC(=O)c1ccccc1Nc1cc(Nc2cc(C)c(C3CCN(CCCCCCNC(=O)COc4cccc5c4C(=O)N(C4CCC(=O)NC4=O)C5=O)CC3)cc2OC(C)C)ncc1C(F)(F)F (stereo not shown) — half-life (mouse; liver microsomes): 27 min
O=S(=O)(Nc1cccc(-c2nnn[nH]2)c1)c1ccc(Cl)c(Cl)c1Cl — half-life (mouse; liver microsomes): 192 min
Fc1ccc2nc(Cc3c[nH]c4c(F)cccc34)[nH]c2c1 — half-life (mouse; liver microsomes; pH 7.4): 7.2 min
Cc1ccc(-n2sc3ccccc3c2=O)cc1 — half-life (mouse; liver microsomes): < 60 min
C=CC(=O)Nc1cc(F)c(N2CCC[C@@H](Nc3ncc(Cl)c(-c4c[nH]c5ccccc45)n3)C2)cc1C — half-life (mouse; liver microsomes): 3.9 min
CNC(=O)[C@H](Cc1c[nH]cn1)NC(=O)CN(CCCc1ccccc1)CC(=O)OC — half-life (male mouse; liver microsomes; 1 µM; pH 7.4): 26 min
O=C(Nc1ccc(Cl)c(Cl)c1)c1ccc(N2CCNCC2)c([N+](=O)[O-])c1 — half-life (CD-1 mouse; liver microsomes; 1 µM; pH 7.4): > 110 min
NC[C@@H]1O[C@H](O[C@H]2[C@@H](O)[C@H](O[C@@H]3[C@@H](O)[C@H](N)C[C@H](N)[C@H]3O[C@H]3O[C@H](CO)[C@@H](O)[C@H](O)[C@H]3N)O[C@@H]2CO)[C@H](N)[C@@H](O)[C@@H]1O — half-life (mouse; liver microsomes; 25 µM; pH 7.4): 143 min
COC(=O)CN(CCCc1ccccc1)CC(=O)N[C@@H](Cc1c[nH]cn1)c1nc(C)no1 — half-life (male mouse; liver microsomes; 1 µM; pH 7.4): 19 min
C=CC(=O)Nc1cc(OC)c(N2CCC[C@@H](Nc3ncc(Cl)c(-c4c[nH]c5ccccc45)n3)C2)cc1C — half-life (mouse; liver microsomes): 4.3 min
Cc1noc([C@H](Cc2c[nH]cn2)NC(=O)CN(CCCc2ccccc2)CC(=O)O)n1 — half-life (male mouse; liver microsomes; 1 µM; pH 7.4): > 40 min
CCCCOC(=O)NS(=O)(=O)c1sc(CC(C)C)cc1-c1ccc2c(c1)CN(C(C)=O)C2 — half-life (mouse; liver microsomes; 1 µM; pH 7.4): 1.8 min
CN(C)CCN1CCN(c2nc(NCc3cccc(Cl)c3)c3cc(-c4ccc(=O)n(C)c4)ccc3n2)CC1 — half-life (mouse; liver microsomes): 53 min
CCCN(C)Cc1cc(-c2[nH]c3cccc(F)c3c(=O)c2C)ccc1Cc1ccc(OC(F)(F)F)cc1 — half-life (mouse; liver microsomes): 3.47 min
CC1=C(C(=O)O)C(=O)/C(=C\c2cc(C)n(-c3ccccc3C(F)(F)F)c2C)N1 — half-life (mouse; liver microsomes; 1 µM): 79 min
O=S(=O)(Nc1cccc(-c2nnn[nH]2)c1)c1ccc(F)c(F)c1 — half-life (mouse; liver microsomes): 346 min
CCOc1c(O)cc(Br)c2c1CN1CCc3cc(OCC(F)F)c(O)cc3[C@@H]1C2 — half-life (mouse; liver S9; 2 µM; pH 7.4): 9.63 min
O=C(N[C@H](Cc1c[nH]c2ccccc12)C(=O)Nc1ccncc1)c1ccc(-c2ccc(F)c(F)c2)cc1F — half-life (mouse; liver microsomes): 39 min
CCCC[S+]([O-])c1sc2nc(-c3cccs3)ccc2c1N (stereo not shown) — half-life (female CD-1 mouse; liver S9; 2 µM; pH 7.5): 13 min
NC(=O)C1CCN(c2nnc(-c3ccc4c(c3)OCCCO4)s2)CC1 — half-life (mouse; liver microsomes; 1 µM): > 30 min
O=S(=O)(Nc1cccc(-c2nnn[nH]2)c1)c1ccc(C(F)(F)F)c(F)c1 — half-life (mouse; liver microsomes): 174 min
CCS(=O)(=O)Nc1cccc(-c2cn(C)c(=O)c3ccccc23)c1 — half-life (mouse; liver microsomes): 11 min
COc1ccc2cc(C(=O)Nc3ccc4c(c3)CN(C3CCC(=O)NC3=O)C4=O)ccc2c1 (stereo not shown) — half-life (mouse; liver microsomes; 2 µM): 180 min
COc1cccc(OC)c1CNC(=O)c1cc(C2NC(=O)NC(C)=C2C(=O)Nc2ccc3[nH]ncc3c2)ccc1F (stereo not shown) — half-life (CD-1 mouse; liver microsomes; 1 µM; pH 7.4): < 4 min
CCOC(=O)C1=C(C)N/C(=C/c2cc(C)n(-c3cccnc3)c2C)C1=O — half-life (mouse; liver microsomes; 1 µM): 21 min
CC[C@@H]1C=CC(=O)O[C@@H]1C[C@@H](OC)[C@H](C)[C@H](OC)[C@@H](C)Cc1ccc(F)cc1 — half-life (mouse; liver microsomes): < 2.3 min
COc1cc2[nH]c(C#N)cc2c(C)c1CN1CCC(Nc2ncnc3sc(CC(F)(F)F)cc23)CC1 — half-life (CD-1 mouse; liver microsomes; 1 µM; pH 7.4): > 30 min
CCCCOC(=O)NS(=O)(=O)c1sc(CC(C)C)cc1-c1ccc(OC(F)(F)F)c(Cn2ccnc2)c1 — half-life (mouse; liver microsomes; 1 µM; pH 7.4): 103 min
CC1=C(C(N)=O)C(=O)/C(=C\c2cc(C)n(-c3ccccc3C(F)(F)F)c2C)N1 — half-life (mouse; liver microsomes; 1 µM): 19 min
N=c1c2c(-c3ccccc3)c(-c3ccccc3)n(Cc3ccccc3)c2ncn1[C@H]1CC[C@H](O)CC1 — half-life (male CD-1 mouse; liver microsomes; 1 µM; pH 7.4): > 120 min
CN1CCC(Cc2cccc(CNC3(c4ccc(F)cc4)CCCC3)c2)CC1(C)C (racemic) — half-life (mouse; liver microsomes; 4.6 µM; pH 7.5): ~60 min
Cc1c(CN2CCC(Nc3ncnc4sc(CC(F)(F)F)cc34)CC2)c(O)cc2[nH]c(C#N)cc12 — half-life (CD-1 mouse; liver microsomes; 1 µM; pH 7.4): > 30 min
CN1CC(Cc2cccc(CNC3(c4ccc(F)cc4)CCCC3)c2)C1 — half-life (mouse; liver microsomes; 4.6 µM; pH 7.5): ~60 min
CCOC(=O)C1=C(C)N/C(=C/c2cc(C)n(-c3ccc(F)cc3F)c2C)C1=O — half-life (mouse; liver microsomes; 1 µM): 23 min
CC[C@@H]1C=CC(=O)O[C@@H]1C[C@@H](O)[C@H](C)[C@H](O)[C@@H](C)Cc1ccc(F)cc1 — half-life (mouse; liver microsomes): 3 min
CC(C)Oc1cccc(-c2cnc(N3CCC(C(N)=O)CC3)s2)c1 — half-life (mouse; liver microsomes; 1 µM): > 30 min
COC(=O)c1csc(C(=O)c2c[nH]c3ccccc23)n1 — half-life (mouse; liver microsomes): 11 min
O=c1ccc2ccccc2o1 — half-life (mouse; liver microsomes; 50 µM; pH 7.4): 72 min
CCOC(=O)NS(=O)(=O)c1sc(CC(C)C)cc1-c1ccc2c(c1)CN(C(=O)OCC)C2 — half-life (mouse; liver microsomes; 1 µM; pH 7.4): 2.1 min
O=C1CCN(C(=O)Nc2ccc(F)c(Cl)c2)[C@H]2CCCC[C@@H]12 (relative stereo) — half-life (mouse; liver microsomes): > 32 min
CCCCOC(=O)NS(=O)(=O)c1sc(CC(C)C)cc1-c1ccc2c(c1)CN(C(C)=O)CC2 — half-life (mouse; liver microsomes; 1 µM; pH 7.4): 2.2 min
CCOC(=O)C1=C(C)N/C(=C/c2cc(C)n(-c3ccncc3)c2C)C1=O — half-life (mouse; liver microsomes; 1 µM): 29 min
CC(C)NCC(O)COc1cccc2ccccc12 (stereo not shown) — half-life (mouse; liver microsomes; 1 µM): 11.5 min
CCOC(=O)C1=C(C)N/C(=C/c2cc(C)n(-c3ccc(N4CCOCC4)cc3)c2C)C1=O — half-life (mouse; liver microsomes; 1 µM): 57 min
Cc1ccc(S(=O)(=O)Nc2cccc(-c3nnn[nH]3)c2)cc1C(F)(F)F — half-life (mouse; liver microsomes): 38 min
